Assay results gathered from unrelated publications.
Each line is one published result; the experiments were not run side by side. pIC50: −log10 of the molar value.

CC(C)C[C@H](NC(=O)[C@H](Cc1ccccc1)NC(=O)c1cnccn1)B(O)O  pIC50 (LOU-NH91; cell growth or viability; ATP luminescence): 7.96
c1ccc(CNCc2cc3c(-c4ccccc4)n[nH]c3c(Nc3ccccc3)n2)cc1  pIC50 (MIA PaCa-2; cell growth or viability; MTS; 48 h): 5.59
CC/C(=C(\c1ccc(O)cc1)c1ccc(OCCN(C)C)cc1)c1ccccc1  pIC50 (T47D; cell growth or viability; 5 days): 5.67
COc1cc2c(=O)n(CCN(C)C)c3c4cc5c(cc4ncc3c2cc1OC)OCO5  pIC50 (RPMI 8402; cell growth or viability; MTT; 96 h): 8.70
COc1cccc(C(=O)O[C@@H]2CN3Cc4c(cc5c(c4OC)OCO5)[C@@]24C=C[C@H](OC)C[C@@H]34)c1  pIC50 (MOLT-4; cell growth or viability; WST-1): < 5.00
N#CCCCC1=CC2C=CC=CC1C2C1CCCCC1=O (centres unmarked)  pIC50 (Jurkat; cell growth or viability; flow cytometry): 7.16
C[C@H](Nc1ncnc2nc[nH]c12)c1cc2cccc(Cl)c2c(=O)n1-c1ccccc1  pIC50 (CD4+ T; lymphocyte proliferation; inhibitor): 7.00
COc1cc2nccc(Oc3ccc(NC(=O)C4(C(=O)Nc5ccc(F)cc5)CC4)cc3)c2cc1OC  pIC50 (Rh4; cell growth or viability; 72 h): 5.51
O=c1c(O[C@@H]2O[C@H](CO)[C@H](O)[C@H](O)[C@H]2O)c(-c2ccc(O)c(O)c2)oc2cc(O)cc(O)c12  pIC50 (SW780; cell growth or viability; ATP luminescence; 72 h): 3.87
CCOc1cc(OCC)cc(C(=O)O[C@@H]2CN3Cc4c(cc5c(c4OC)OCO5)[C@@]24C=C[C@H](OC)C[C@@H]34)c1  pIC50 (MOLT-4; cell growth or viability; WST-1): 5.12
O=C(O)/C=C/c1ccc(O)cc1  pIC50 (PaCa-2; cell growth or viability; MTT): < 4.30
Cc1cc(Nc2ncc(Cl)c(Nc3ccccc3S(=O)(=O)C(C)C)n2)c(OC(C)C)cc1C1CCNCC1  pIC50 (Rh4; cell growth or viability; 72 h): 6.47
OC[C@H]1O[C@@H](Oc2cc3c(O)cc(O)cc3[o+]c2-c2ccc(O)c(O)c2)[C@H](O)[C@@H](O)[C@H]1O  pIC50 (SW780; cell growth or viability; ATP luminescence; 72 h): 4.07
CC(=O)c1ccc(N=Nc2c(C(=O)O)cc(O)c(O)c2O)cc1  pIC50 (PaCa-2; cell growth or viability; MTT): 4.92
COc1ccc(-c2nc(OCc3cn(CC(=O)Nc4cccc(OC)c4)nn3)c3ccccc3n2)cc1  pIC50 (WRL68; cell growth or viability; MTT; 72 h): 4.08
Cn1cc(C(c2cccc(/C=C/C(=O)O)c2)c2cn(C)c3ccccc23)c2ccccc21  pIC50 (LNCaP; cell growth or viability; MTT; 48 h): < 4.70
CO[C@@H](C[C@H]1C(C)=CC[C@@H]2[C@]3(C)C[C@H](O[C@@H]4O[C@@H](C)[C@H](OC(=O)c5cccc(O)c5)[C@@H](O[C@@H]5O[C@H](CO)[C@@H](O)[C@H](O)[C@H]5NC(C)=O)[C@H]4O)[C@@H](O)C(C)(C)[C@H]3CC[C@]21C)[C@H](N)C(=O)O  pIC50 (LN-229; cell growth or viability; ATP luminescence; 6 days): 6.89
O=C1CCCCC1C1C2C=CC=CC1C(CCCCOC1CCCCO1)=C2 (centres unmarked)  pIC50 (Jurkat; cell growth or viability; flow cytometry): 6.87
COc1cc(Nc2nc(C#N)cc3c(-c4ccccc4)n[nH]c23)cc(OC)c1OC  pIC50 (MIA PaCa-2; cell growth or viability; MTS; 48 h): 5.52
CCCCC1=CC2C=CC=CC1C2C1CCCCC1=O (centres unmarked)  pIC50 (Jurkat; cell growth or viability; flow cytometry): 7.43
Cn1cc(C(c2ccc(/C=C/C(=O)O)s2)c2cn(C)c3ccccc23)c2ccccc21  pIC50 (LNCaP; cell growth or viability; MTT; 48 h): < 4.70
CCN(CC)CCCCNc1ncc2cc(-c3cc(OC)cc(OC)c3)c(NC(=O)NC(C)(C)C)nc2n1  pIC50 (SW780; cell growth or viability; MTT; 5 days): 7.30
O=C(O)/C=C/c1ccc(C(c2c[nH]c3ccccc23)c2c[nH]c3ccccc23)s1  pIC50 (LNCaP; cell growth or viability; MTT; 48 h): 4.26
C#Cc1cccc(Nc2ncnc3cc(OCCOC)c(OCCOC)cc23)c1  pIC50 (PaCa-2; cell growth or viability; MTT): 7.22
O=C(O)C(c1c[nH]c2ccccc12)c1c[nH]c2ccccc12  pIC50 (LNCaP; cell growth or viability; MTT; 48 h): < 4.00
COc1cc(-c2oc3cc(O)cc(O)c3c(=O)c2O)ccc1O  pIC50 (SW780; cell growth or viability; ATP luminescence; 72 h): 4.90
COc1cc(Nc2nccc(-c3cnn4nc(OC)ccc34)n2)cc(C(F)(F)F)c1  pIC50 (COV434; cell growth or viability; ATP luminescence): 6.30
COc1cc(-c2[o+]c3cc(O)cc(O)c3cc2O[C@@H]2O[C@H](CO)[C@@H](O)[C@H](O)[C@H]2O)ccc1O  pIC50 (SW780; cell growth or viability; ATP luminescence; 72 h): 3.86
COc1ccc(C(=O)O[C@@H]2CN3Cc4c(cc5c(c4OC)OCO5)[C@@]24C=C[C@H](OC)C[C@@H]34)cc1OC  pIC50 (MOLT-4; cell growth or viability; WST-1): 5.13
CC(=O)OCCC1=CC2C=CC=CC1C2C1CCCCC1=O (centres unmarked)  pIC50 (Jurkat; cell growth or viability; flow cytometry): 7.19
O=C(O)c1cc(O)c(O)c(O)c1  pIC50 (PaCa-2; cell growth or viability; MTT): 4.76
COc1cc2c(Oc3ccc(NC(=O)C4(C(=O)Nc5ccc(F)cc5)CC4)cc3F)ccnc2cc1OCCCN1CCOCC1  pIC50 (Rh4; cell growth or viability; 72 h): 6.66
